Calls of active or inactive are those of the source. No cut-off for these calls is given here.
Legend:
Pseudomonas aeruginosa [1] = experiment: Downregulation of rhlR gene expression in Pseudomonas aeruginosa PAO1 assessed as fold decrease at 25 ug/ml by RT-qPCR analysis; assay type: functional; details: dose 25 µg/ml
Pseudomonas aeruginosa [2] = experiment: Downregulation of lasR gene expression in Pseudomonas aeruginosa PAO1 assessed as fold decrease at 25 ug/ml by RT-qPCR analysis; assay type: functional; details: dose 25 µg/ml
Pseudomonas aeruginosa [3] = experiment: Inhibition of biofilm formation in Pseudomonas aeruginosa PAO1 at 1/2 times MIC incubated for 24 hrs crystal violet staining based SEM assay; assay type: functional
Pseudomonas aeruginosa [4] = experiment: Antibacterial activity against Pseudomonas aeruginosa PAO1 assessed as bacterial growth inhibition at 6.25 to 25 ug/ml by serial dilution method; assay type: functional, organism-based; details: dose 6.25-25 µg/ml
In short: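 PAO1 in LB, 37 °C. MIC by CLSI 2-fold serial dilution in Mueller–Hinton broth, inoculum 1–5 × 10^5 CFU mL−1, DMSO stocks. Growth curves: overnight culture diluted to OD600 = 0.05, subcultured to mid-log, rediluted to OD600 = 0.05, 3 mL with compound; OD620 read at 1, 3, 5, 7, 9, 11 and 24 h at 37 °C; DMSO negative control.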

[5] = Inhibition of quorum sensing system in Pseudomonas aeruginosa PAO1 assessed as reduction in 3-oxo-C12-HSL level at 50 ug/ml incubated for 24 hrs by LC-MS/MS method; details: dose 50.0 µg/ml
[6] = Inhibition of quorum sensing system in Pseudomonas aeruginosa PAO1 assessed as reduction in 3-oxo-C12-HSL level at 25 ug/ml incubated for 24 hrs by LC-MS/MS method; details: dose 25.0 µg/ml
[7] = Inhibition of quorum sensing system in Pseudomonas aeruginosa PAO1 assessed as reduction in 3-oxo-C12-HSL level at 12.5 ug/ml incubated for 24 hrs by LC-MS/MS method; details: dose 12.5 µg/ml
Pseudomonas aeruginosa [8] = experiment: Inhibition of biofilm formation in Pseudomonas aeruginosa PAO1 at 6.25 ug/ml incubated for 24 hrs crystal violet staining based assay; assay type: functional
In short: (§1)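 PAO1 grown statically for 24 h in LB ± compound in 24-well plates. Planktonic cells removed; attached cells stained with 0.05% crystal violet, rinsed, dissolved in 95% ethanol, read at OD570. DMSO negative, resveratrol positive control; SD from three independent experiments.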

Pseudomonas aeruginosa [9] = experiment: Inhibition of biofilm formation in Pseudomonas aeruginosa PAO1 at 12.5 ug/ml incubated for 24 hrs crystal violet staining based assay; assay type: functional; in short: as §1
Pseudomonas aeruginosa [10] = experiment: Inhibition of biofilm formation in Pseudomonas aeruginosa PAO1 at 25 ug/ml incubated for 24 hrs crystal violet staining based assay; assay type: functional; in short: as §1
Pseudomonas aeruginosa [11] = experiment: Inhibition of biofilm formation in Pseudomonas aeruginosa PAO1 assessed as reduction in biofilm by measuring scattered appearance at 25 ug/ml incubated for 24 hrs by scanning electron microscopic assay; assay type: functional, organism-based; details: dose 25.0 µg/ml
In short: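 PAO1 biofilms on coverslips treated with compound at 6.25, 12.5 or 25 μg mL−1 or DMSO. Coverslips PBS-washed, fixed in 2.5% glutaraldehyde, ethanol-dehydrated, freeze-dried, gold-coated and imaged by SEM.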

Pseudomonas aeruginosa [12] = experiment: Induction of biofilm eradication in Pseudomonas aeruginosa PAO1 at 6.25 ug/ml by crystal violet staining based assay; assay type: functional; details: dose 6.25 µg/ml
In short: (§2)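 PAO1 biofilms grown overnight at 37 °C in LB in 24-well plates, washed with PBS, then fresh LB with compound added and grown overnight again. Washed, methanol-fixed, crystal violet stained, ethanol solubilised, read at OD570. DMSO negative, resveratrol positive control.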

Pseudomonas aeruginosa [13] = experiment: Induction of biofilm eradication in Pseudomonas aeruginosa PAO1 at 12.5 ug/ml by crystal violet staining based assay; assay type: functional; details: dose 12.5 µg/ml; in short: as §2
Pseudomonas aeruginosa [14] = experiment: Induction of biofilm eradication in Pseudomonas aeruginosa PAO1 at 25 ug/ml by crystal violet staining based assay; assay type: functional; details: dose 25 µg/ml; in short: as §2
Pseudomonas aeruginosa [15] = experiment: Anti-virulence effect in Pseudomonas aeruginosa PAO1 assessed as inhibition of pyocyanin production; assay type: functional, organism-based
In short: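 Overnight PAO1 culture in LB at 37 °C, diluted to OD600 0.05 and subcultured 5–7 h to mid-log phase, then re-diluted to OD600 0.05. Grown 18 h at 37 °C and 200 rpm with compound (6.25, 12.5, 25 μg mL−1) or DMSO. Supernatant extracted into chloroform, back-extracted into 0.2 M HCl, read at 520 nm.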

SMILES: Cc1cccc(C#N)c1Cc1c[nH]c2ccccc12
- fold change (FC) (Pseudomonas aeruginosa [1]): 9.71
- fold change (FC) (Pseudomonas aeruginosa [2]): 4.42
- inhibition (INH) (Pseudomonas aeruginosa [3]): 52%
- Activity (Pseudomonas aeruginosa [4]): inactive
- inhibition [5]: 41%
- inhibition [6]: 60%
- inhibition [7]: 72%
- inhibition at 6.25 µg/mL (Pseudomonas aeruginosa [8]): 32%
- inhibition at 12.5 µg/mL (Pseudomonas aeruginosa [9]): 53%
- inhibition at 25 µg/mL (Pseudomonas aeruginosa [10]): 70%
- inhibition (Pseudomonas aeruginosa [11]): Active
- Activity (Pseudomonas aeruginosa [12]): 43%
- Activity (Pseudomonas aeruginosa [13]): 50%
- Activity (Pseudomonas aeruginosa [14]): 57%
- Activity (Pseudomonas aeruginosa [15]): Dose-dependent-effect

From ChEMBL document CHEMBL6083194, “Discovery and evaluation of 3-(2-isocyanobenzyl)-1H-indole derivatives as potential quorum sensing inhibitors for the control of Pseudomonas aeruginosa infections in vitro” (RSC Med Chem, 2024)
